Laboratory results: ChEMBL document CHEMBL2203006, “Design, synthesis and pharmacological evaluation of 4-(piperazin-1-yl methyl)-N₁-arylsulfonyl indole derivatives as 5-HT₆ receptor ligands” (Bioorg Med Chem Lett, 2012)
Calls of active or inactive are those of the source. The calls are words filed in the database; no cut-off is given here.

Tests used:
[1] = biological target: Sodium-dependent dopamine transporter (Homo sapiens) (UniProt Q01959); assay: Inhibition of DAT at 1 uM by radioligand displacement assay
Procedure, shortened: (§1)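 Single-concentration screen at 1 µM. Percent inhibition was measured by competitive displacement of each target's radioligand.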

[2] = biological target: 5-hydroxytryptamine receptor 2A (Homo sapiens) (UniProt P28223); assay: Inhibition of 5HT2A receptor at 1 uM by radioligand displacement assay; procedure, shortened: as §1
[3] = biological target: D(2) dopamine receptor (Homo sapiens) (UniProt P14416); assay: Inhibition of dopamine D2 receptor at 1 uM by radioligand displacement assay; procedure, shortened: as §1
[4] = biological target: Sodium-dependent noradrenaline transporter (Homo sapiens) (UniProt P23975); assay: Inhibition of NET at 1 uM by radioligand displacement assay; procedure, shortened: as §1
[5] = biological target: Histamine H1 receptor (Homo sapiens) (UniProt P35367); assay: Inhibition of histamine H1 receptor at 1 uM by radioligand displacement assay; procedure, shortened: as §1
[6] = biological target: Sodium-dependent serotonin transporter (Homo sapiens) (UniProt P31645); assay: Inhibition of SERT at 1 uM by radioligand displacement assay; procedure, shortened: as §1
[7] = biological target: T1, Alpha-1B adrenergic receptor (Homo sapiens) (UniProt P35368); assay: Inhibition of adrenergic alpha1B receptor at 1 uM by radioligand displacement assay; procedure, shortened: as §1
T1 sequence (whole entry): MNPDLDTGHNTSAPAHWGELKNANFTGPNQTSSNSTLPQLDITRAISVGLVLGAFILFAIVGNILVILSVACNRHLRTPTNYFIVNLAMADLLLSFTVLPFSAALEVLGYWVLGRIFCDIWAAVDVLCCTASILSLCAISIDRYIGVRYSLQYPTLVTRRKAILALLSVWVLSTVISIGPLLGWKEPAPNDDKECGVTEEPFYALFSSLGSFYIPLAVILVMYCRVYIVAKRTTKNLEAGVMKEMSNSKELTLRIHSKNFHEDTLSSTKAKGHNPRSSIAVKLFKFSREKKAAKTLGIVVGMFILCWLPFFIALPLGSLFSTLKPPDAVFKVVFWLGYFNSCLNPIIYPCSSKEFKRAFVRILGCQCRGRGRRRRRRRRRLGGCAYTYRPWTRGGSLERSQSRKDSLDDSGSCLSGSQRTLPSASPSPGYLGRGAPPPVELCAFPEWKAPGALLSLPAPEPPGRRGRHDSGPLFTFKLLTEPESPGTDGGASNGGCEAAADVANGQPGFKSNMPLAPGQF

hERG (KCNH2) = hERG (KCNH2) (Homo sapiens, UniProt Q12809); assay: Inhibition of human ERG at 1 uM by radioligand displacement assay; procedure, shortened: as §1
[8] = biological target: D(3) dopamine receptor (Homo sapiens) (UniProt P35462); assay: Inhibition of dopamine D3 receptor at 1 uM by radioligand displacement assay; procedure, shortened: as §1
[9] = biological target: T2, 5-hydroxytryptamine receptor 3A (Homo sapiens) (UniProt P46098); assay: Inhibition of 5HT3 receptor at 1 uM by radioligand displacement assay; procedure, shortened: as §1
T2 sequence (whole entry): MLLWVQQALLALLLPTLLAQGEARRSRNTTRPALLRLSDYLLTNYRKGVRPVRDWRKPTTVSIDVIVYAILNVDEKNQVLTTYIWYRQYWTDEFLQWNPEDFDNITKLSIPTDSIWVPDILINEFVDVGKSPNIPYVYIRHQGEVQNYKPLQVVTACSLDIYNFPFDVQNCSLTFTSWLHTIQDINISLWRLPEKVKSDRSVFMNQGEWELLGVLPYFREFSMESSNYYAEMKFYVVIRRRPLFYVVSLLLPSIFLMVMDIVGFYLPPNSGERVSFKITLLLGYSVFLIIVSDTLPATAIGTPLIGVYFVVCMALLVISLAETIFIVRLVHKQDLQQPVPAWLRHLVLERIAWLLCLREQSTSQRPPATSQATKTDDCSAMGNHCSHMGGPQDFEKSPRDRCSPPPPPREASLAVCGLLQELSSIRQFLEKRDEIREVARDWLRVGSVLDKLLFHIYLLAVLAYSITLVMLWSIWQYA

[10] = Tmax in Wistar rat at 10 mg/kg, po; assay type: ADME, organism-based; parameters: dose 10 mg/kg, route oral; details: in vivo
Procedure, shortened: (§2)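 Fasted male Wistar rats were dosed orally at 10 mg/kg in water for injection (10 mL/kg). Parameters come from the plasma concentration-time profile.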

[11] = Cmax in Wistar rat at 10 mg/kg, po; assay type: ADME, organism-based; parameters: dose 10 mg/kg, route oral; details: in vivo; procedure, shortened: as §2
Cytochrome P450 3A4 = Cytochrome P450 3A4 (Homo sapiens, UniProt P08684); assay: Inhibition of CYP3A4 in human liver microsomes using midazolam as substrate after 5 mins in presence of NADPH; assay type: ADME, Microsome
Cytochrome P450 2D6 = Cytochrome P450 2D6 (Homo sapiens, UniProt P10635); assay: Inhibition of CYP2D6 in human liver microsomes using dextromethorphan as substrate after 10 mins in presence of NADPH; assay type: ADME, Microsome
[12] = Oral bioavailability in Wistar rat at 10 mg/kg; assay type: ADME, organism-based; details: in vivo; procedure, shortened: as §2
[13] = Drug metabolism in human liver microsomes at 2.5 uM after 0.5 hrs; assay type: ADME, Microsome; details: read-out: Drug metabolism
[14] = AUCt in Wistar rat at 10 mg/kg, po; assay type: ADME, organism-based; parameters: dose 10 mg/kg, route oral; details: plasma; procedure, shortened: as §2
[15] = Half life in Wistar rat at 5 to 10 mg/kg, iv; assay type: ADME, organism-based; parameters: dose 5-10 mg/kg, route intravenous; details: in vivo
Procedure, shortened: (§3)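 Fasted male Wistar rats were dosed intravenously in water for injection at 2 mL/kg. Parameters come from the plasma profile.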

[16] = biological target: T3, 5-hydroxytryptamine receptor 6 (Homo sapiens, UniProt P50406); assay: Antagonist activity at recombinant human 5HT6 receptor expressed in CHO cells assessed as inhibition of 5HT-stimulated cAMP accumulation after 4 hrs by luciferase reporter gene assay relative to control; assay type: functional, cell-based
[17] = Clearance in Wistar rat at 5 to 10 mg/kg, iv; assay type: ADME, organism-based; parameters: dose 5-10 mg/kg, route intravenous; details: in vivo; procedure, shortened: as §3
[18] = biological target: T3, 5-hydroxytryptamine receptor 6; assay: Displacement of [3H]-LSD from cloned human 5HT6 receptor expressed in HEK293 cells; assay type: cell-based
Procedure, shortened: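 Human recombinant 5-HT6 receptor expressed in HEK293 cells. Radioligand [3H]-LSD (60–80 Ci/mmol) at 1.5 nM final. Methiothepin mesylate defined non-specific binding and served as reference. Ki values are the average of duplicate determinations, run under a contract lab's standard protocol.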

[19] = Drug metabolism in Wistar rat liver microsomes at 2.5 uM after 0.5 hrs; assay type: ADME, Microsome; details: read-out: Drug metabolism
[20] = biological target: T3, 5-hydroxytryptamine receptor 6; assay: Antagonist activity at recombinant human 5HT6 receptor expressed in CHO cells assessed as inhibition of 5HT-stimulated cAMP accumulation after 4 hrs by luciferase reporter gene assay; assay type: functional, cell-based
Procedure, shortened: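 Functional antagonism measured in a non-radioactive CHO cell-based assay as inhibition of 5-HT-stimulated cAMP accumulation. IC50 was derived from this inhibition, and Kb values were determined in the same cell-based format. IC50 and Kb are each the mean of two experiments.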

[21] = Apparent volume of distribution in Wistar rat at 5 to 10 mg/kg, iv; assay type: ADME, organism-based; parameters: dose 5-10 mg/kg, route intravenous; details: in vivo, read-out: Vz; procedure, shortened: as §3
Rattus norvegicus = assay: Cognitive enhancing effect in Wistar rat assessed as reversal of time delay-induced memory deficit at 10 mg/kg, po after 60 mins by object recognition test; assay type: functional, organism-based; parameters: dose 10 mg/kg
Procedure, shortened: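 Object recognition task in rats. Drug or vehicle (PEG 400 50% v/v, 1 mL/kg) was given orally 60 min before testing, at 10 mg/kg. n = 6–9 per group.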

[22] = Ratio of drug level in brain to plasma at steady state in Wistar rat at 10 mg/kg, po after 1 hr; assay type: ADME, organism-based; parameters: dose 10 mg/kg, route oral; details: read-out: BPR
[23] = Half life in Wistar rat at 10 mg/kg, po; assay type: ADME, organism-based; parameters: dose 10 mg/kg, route oral; details: in vivo; procedure, shortened: as §2

Chain of D(2) dopamine receptor (Homo sapiens) (P14416 whole entry): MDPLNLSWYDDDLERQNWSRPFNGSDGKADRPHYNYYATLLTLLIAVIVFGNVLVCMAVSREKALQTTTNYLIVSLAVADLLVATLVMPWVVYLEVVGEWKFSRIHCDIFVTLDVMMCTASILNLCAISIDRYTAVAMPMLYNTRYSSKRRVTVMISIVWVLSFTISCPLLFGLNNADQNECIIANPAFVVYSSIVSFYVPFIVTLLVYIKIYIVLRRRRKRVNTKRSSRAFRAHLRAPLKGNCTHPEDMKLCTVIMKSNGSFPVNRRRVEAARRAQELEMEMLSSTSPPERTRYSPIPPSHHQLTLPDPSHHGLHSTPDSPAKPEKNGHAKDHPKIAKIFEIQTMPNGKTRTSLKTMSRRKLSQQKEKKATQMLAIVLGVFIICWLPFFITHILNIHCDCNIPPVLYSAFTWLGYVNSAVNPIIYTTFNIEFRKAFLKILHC
Chain of Histamine H1 receptor (Homo sapiens) (P35367 whole entry): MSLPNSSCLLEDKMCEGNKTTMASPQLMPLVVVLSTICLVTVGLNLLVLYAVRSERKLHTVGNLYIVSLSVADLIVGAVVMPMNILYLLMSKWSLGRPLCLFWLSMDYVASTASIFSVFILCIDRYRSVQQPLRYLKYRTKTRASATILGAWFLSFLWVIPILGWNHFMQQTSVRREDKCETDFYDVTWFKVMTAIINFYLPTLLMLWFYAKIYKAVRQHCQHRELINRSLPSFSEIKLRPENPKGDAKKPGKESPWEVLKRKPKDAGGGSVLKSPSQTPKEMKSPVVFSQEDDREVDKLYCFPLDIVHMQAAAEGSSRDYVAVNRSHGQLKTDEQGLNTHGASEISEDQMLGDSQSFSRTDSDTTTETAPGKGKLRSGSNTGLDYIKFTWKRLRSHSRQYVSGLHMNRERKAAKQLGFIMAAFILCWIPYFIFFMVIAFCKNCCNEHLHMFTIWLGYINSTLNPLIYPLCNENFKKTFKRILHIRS
Chain of hERG (KCNH2) (Q12809 whole entry): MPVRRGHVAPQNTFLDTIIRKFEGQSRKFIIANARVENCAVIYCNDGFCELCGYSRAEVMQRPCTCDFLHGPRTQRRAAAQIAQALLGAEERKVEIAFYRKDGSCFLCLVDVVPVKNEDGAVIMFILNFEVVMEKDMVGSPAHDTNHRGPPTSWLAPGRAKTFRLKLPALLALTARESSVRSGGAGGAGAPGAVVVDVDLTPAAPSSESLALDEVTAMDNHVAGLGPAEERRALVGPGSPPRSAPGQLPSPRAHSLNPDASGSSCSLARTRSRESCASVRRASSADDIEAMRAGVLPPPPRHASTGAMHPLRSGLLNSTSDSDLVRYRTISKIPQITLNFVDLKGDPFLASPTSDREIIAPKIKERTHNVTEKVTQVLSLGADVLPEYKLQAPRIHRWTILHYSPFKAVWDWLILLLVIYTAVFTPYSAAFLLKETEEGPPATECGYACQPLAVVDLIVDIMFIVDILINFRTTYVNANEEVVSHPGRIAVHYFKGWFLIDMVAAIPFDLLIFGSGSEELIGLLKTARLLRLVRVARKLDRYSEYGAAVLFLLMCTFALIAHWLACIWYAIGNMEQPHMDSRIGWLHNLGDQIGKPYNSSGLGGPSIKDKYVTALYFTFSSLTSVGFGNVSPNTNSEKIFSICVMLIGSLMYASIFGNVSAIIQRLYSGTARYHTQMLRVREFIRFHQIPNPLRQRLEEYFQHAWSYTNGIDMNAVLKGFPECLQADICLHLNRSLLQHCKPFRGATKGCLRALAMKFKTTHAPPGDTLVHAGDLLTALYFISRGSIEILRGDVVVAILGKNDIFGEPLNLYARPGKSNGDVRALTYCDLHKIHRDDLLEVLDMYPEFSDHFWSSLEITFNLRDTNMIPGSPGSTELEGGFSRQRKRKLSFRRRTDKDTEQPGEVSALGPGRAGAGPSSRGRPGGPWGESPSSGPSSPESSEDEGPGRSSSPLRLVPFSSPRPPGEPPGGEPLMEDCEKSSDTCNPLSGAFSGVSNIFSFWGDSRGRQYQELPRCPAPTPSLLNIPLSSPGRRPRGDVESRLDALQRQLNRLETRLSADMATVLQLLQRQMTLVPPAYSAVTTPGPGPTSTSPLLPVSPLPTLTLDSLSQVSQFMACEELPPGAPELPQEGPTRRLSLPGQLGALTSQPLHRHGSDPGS
Chain of 5-hydroxytryptamine receptor 2A (Homo sapiens) (P28223 whole entry): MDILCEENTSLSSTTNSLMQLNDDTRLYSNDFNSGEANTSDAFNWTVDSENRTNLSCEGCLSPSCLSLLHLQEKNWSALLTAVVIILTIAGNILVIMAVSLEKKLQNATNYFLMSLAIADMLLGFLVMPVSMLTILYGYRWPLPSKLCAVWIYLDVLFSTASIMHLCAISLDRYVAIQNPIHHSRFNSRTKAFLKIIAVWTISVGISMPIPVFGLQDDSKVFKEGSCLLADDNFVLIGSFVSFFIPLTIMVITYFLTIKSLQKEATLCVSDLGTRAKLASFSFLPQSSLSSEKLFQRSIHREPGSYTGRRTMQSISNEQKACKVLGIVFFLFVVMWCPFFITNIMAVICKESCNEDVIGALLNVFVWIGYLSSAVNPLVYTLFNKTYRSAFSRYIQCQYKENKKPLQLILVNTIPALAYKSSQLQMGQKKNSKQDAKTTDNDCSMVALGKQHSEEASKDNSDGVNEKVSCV
Chain of Sodium-dependent noradrenaline transporter (Homo sapiens) (P23975 whole entry): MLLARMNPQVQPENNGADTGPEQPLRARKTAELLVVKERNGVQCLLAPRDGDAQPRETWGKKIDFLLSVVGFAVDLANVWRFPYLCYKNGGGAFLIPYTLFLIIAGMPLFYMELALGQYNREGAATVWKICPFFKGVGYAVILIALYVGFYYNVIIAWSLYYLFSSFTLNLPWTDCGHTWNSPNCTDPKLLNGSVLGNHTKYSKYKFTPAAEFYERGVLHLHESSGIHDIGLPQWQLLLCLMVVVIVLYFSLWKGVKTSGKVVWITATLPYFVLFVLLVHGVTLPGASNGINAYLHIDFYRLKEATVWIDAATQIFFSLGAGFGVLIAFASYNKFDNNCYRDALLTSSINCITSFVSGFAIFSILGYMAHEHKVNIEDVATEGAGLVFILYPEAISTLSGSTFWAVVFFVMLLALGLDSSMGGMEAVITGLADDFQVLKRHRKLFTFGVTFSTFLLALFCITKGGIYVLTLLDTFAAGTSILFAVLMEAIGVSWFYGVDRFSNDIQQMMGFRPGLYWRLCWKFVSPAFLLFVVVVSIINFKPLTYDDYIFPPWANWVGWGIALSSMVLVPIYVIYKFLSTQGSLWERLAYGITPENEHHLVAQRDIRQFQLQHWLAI
Chain of Sodium-dependent serotonin transporter (Homo sapiens) (P31645 whole entry, looked up): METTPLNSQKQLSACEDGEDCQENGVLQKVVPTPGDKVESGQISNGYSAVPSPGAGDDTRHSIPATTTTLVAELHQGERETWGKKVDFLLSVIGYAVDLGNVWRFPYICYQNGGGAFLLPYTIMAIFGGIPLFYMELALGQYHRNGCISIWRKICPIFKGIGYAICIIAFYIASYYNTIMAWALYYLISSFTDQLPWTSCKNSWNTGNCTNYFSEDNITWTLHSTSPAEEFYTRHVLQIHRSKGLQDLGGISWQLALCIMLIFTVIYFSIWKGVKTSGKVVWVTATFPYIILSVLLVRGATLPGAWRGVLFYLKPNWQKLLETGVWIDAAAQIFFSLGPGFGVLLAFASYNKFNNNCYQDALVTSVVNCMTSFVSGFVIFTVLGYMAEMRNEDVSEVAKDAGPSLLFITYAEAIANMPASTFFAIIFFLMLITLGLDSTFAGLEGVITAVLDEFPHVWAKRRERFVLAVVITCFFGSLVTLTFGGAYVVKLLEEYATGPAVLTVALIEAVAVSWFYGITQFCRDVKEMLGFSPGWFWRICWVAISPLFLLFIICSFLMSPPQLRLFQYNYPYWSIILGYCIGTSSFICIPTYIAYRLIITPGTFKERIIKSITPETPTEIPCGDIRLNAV
Chain of D(3) dopamine receptor (Homo sapiens) (P35462 whole entry): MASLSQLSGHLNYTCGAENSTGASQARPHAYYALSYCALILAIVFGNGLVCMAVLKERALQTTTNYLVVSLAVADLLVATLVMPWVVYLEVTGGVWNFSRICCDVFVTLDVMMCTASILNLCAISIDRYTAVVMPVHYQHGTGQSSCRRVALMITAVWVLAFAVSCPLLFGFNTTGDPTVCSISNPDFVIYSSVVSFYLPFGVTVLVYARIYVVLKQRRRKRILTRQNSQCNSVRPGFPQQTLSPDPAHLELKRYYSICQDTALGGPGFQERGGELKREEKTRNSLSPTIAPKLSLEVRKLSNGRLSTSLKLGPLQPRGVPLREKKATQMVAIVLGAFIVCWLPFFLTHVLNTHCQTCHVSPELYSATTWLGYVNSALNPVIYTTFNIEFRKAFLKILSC
Chain of Sodium-dependent dopamine transporter (Homo sapiens) (Q01959 whole entry): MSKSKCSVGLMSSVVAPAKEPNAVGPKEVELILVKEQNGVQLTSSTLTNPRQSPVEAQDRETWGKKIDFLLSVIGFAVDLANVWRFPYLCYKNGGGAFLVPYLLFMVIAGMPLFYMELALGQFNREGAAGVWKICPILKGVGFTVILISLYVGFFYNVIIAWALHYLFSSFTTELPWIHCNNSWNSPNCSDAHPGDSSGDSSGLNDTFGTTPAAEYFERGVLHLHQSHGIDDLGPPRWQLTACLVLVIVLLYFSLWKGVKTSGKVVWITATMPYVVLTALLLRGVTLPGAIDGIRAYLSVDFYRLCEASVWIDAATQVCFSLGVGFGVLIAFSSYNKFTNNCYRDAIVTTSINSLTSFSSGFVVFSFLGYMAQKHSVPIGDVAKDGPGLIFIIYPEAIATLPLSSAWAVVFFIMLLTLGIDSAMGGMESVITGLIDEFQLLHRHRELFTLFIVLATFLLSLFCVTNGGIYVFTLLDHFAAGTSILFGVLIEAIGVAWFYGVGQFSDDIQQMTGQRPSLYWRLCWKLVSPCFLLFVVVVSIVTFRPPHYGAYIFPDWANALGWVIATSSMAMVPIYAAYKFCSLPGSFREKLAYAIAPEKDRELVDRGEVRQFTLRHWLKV

| Structure (SMILES) | inhibition [1] [%] | inhibition [2] [%] | inhibition [3] [%] | inhibition [4] [%] | inhibition [5] [%] | inhibition [6] [%] | inhibition [7] [%] | inhibition at 1 µM (hERG (KCNH2)) [%] | inhibition [8] [%] | inhibition [9] [%] | Tmax [10] [h] | Cmax [11] [ng/mL] | IC50 (Cytochrome P450 2D6) [nM] | bioavailability [12] [%] | metabolised at 0.5 h, 2.5 µM [13] [%] | AUC(0-t) [14] [ng·h/mL] | half-life [15] [h] | Imax [16] [%] | clearance [17] [mL/min/kg] | Ki [18] [nM] | further results |
| --- | --- | --- | --- | --- | --- | --- | --- | --- | --- | --- | --- | --- | --- | --- | --- | --- | --- | --- | --- | --- | --- |
| CN1CCN(Cc2cccc3c2c(Cl)cn3S(=O)(=O)c2cccc(Cl)c2)CC1 | 20.4 | 17.7 | 12.9 | 13.5 | 9.33 | 1.51 | 0.78 | 20.2 | 28.5 | 19.9 |  |  |  |  |  |  |  |  |  |  |  |
| CN1CCN(Cc2cccc3c2ccn3S(=O)(=O)c2ccccc2)CC1 | 3.92 | 10.9 | 7.26 | 10.2 | 10.1 | 2.85 | 0.99 | 21.1 | 22.6 | 6.73 | 1.08 | 7.6 | 16800 | 2 | 47 | 23 | 1.53 | 99 | 152 | 3.24 | IC50 (Cytochrome P450 3A4): 30500 nM; metabolised at 0.5 h, 2.5 µM [19]: 100%; IC50 [20]: 234 nM; Kb [20]: 1.02 nM; Vd [21]: 19.4 L/kg |
| O=S(=O)(c1ccccc1Br)n1ccc2c(CN3CCNCC3)cccc21 | 5.23 | 18.7 | 12.8 | 6.28 | 9.82 | 8.47 | 1.13 | 24.5 | 8.31 | 18 |  |  |  |  |  |  |  |  |  | 2.82 |  |
| CN1CCN(Cc2cccc3c2ccn3S(=O)(=O)c2ccccc2Br)CC1 | 3.66 | 24 | 11.1 | 10.8 | 9.48 | 4.62 | 2.26 | 15.8 | 27.8 | 18.8 | 1.83 | 60 | 19500 | 29 | 90 | 217 | 1.76 | 100 | 220 |  | Activity (Rattus norvegicus): Active; Kp at 1 h [22]: 20.3; half-life [23]: 3.17 h; metabolised at 0.5 h, 2.5 µM [19]: 100%; IC50 [20]: 135 nM; Kb [20]: 0.59 nM; Vd [21]: 32.6 L/kg |
| CN1CCN(Cc2cccc3c2c(Br)cn3S(=O)(=O)c2ccccc2)CC1 | 3.53 | 19.3 | 5.01 | 6.78 | 2.38 | 5.27 | 2.17 | 23 | 35.7 | 8.93 |  |  |  |  |  |  |  |  |  |  |  |
